The values that follow come from ChEMBL document CHEMBL3421541, “Benzaldehyde Schiff bases regulation to the metabolism, hemolysis, and virulence genes expression in vitro and their structure-microbicidal activity relationship” (2015).

Test [1] relates to Bacillus subtilis. As to the kind of experiment: Antibacterial activity against Bacillus subtilis assessed as lowest concentration required to reduce growth by 1% after 8 hrs by ELISA plate reader analysis relative to control. The test is classed as functional. The gist of the method: (§1)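 MBC was found by broth microdilution. Inocula of 1×10^5 CFU/mL in LB were shaken at 37 °C with a series of compound concentrations, then read at OD450. MBC was defined as the lowest concentration reducing growth by 1% versus the inoculum control. Three independent experiments were run.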

Test [2] concerns Staphylococcus aureus. As to the kind of experiment: Antibacterial activity against Staphylococcus aureus assessed as growth inhibition at 100 umol/L after 8 hrs by ELISA plate reader analysis relative to control. To be noted: read-out: GI. The test is classed as functional. The gist of the method: (§2)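 Bacteria were seeded at 1×10^5 CFU/mL in LB, and compound was added to 100 µmol/L final. Compounds came from DMSO stock, with DMSO ≤1% (v/v) final. Cultures were shaken at 37 °C for 8 h and read at OD450. Inhibition % = (OD vehicle control − OD sample)/OD vehicle control × 100. Values are the mean of three independent experiments.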

Test [3] relates to Staphylococcus aureus. As to the kind of experiment: Antibacterial activity against Staphylococcus aureus assessed as lowest concentration required to reduce growth by 1% after 8 hrs by ELISA plate reader analysis relative to control. The test is classed as functional. The gist of the method: as §1
In test [4] the test system is Bacillus subtilis. As to the kind of experiment: Antibacterial activity against Bacillus subtilis assessed as growth inhibition at 100 umol/L after 8 hrs by ELISA plate reader analysis relative to control. The test is classed as functional. To be noted: read-out: GI. Put shortly:
as §2

Test [5] relates to Escherichia coli. Description: Antibacterial activity against Escherichia coli assessed as growth inhibition at 100 umol/L after 8 hrs by ELISA plate reader analysis relative to control. The test is classed as functional. The note with it: read-out: GI. Put shortly:
as §2

Test [6] relates to Staphylococcus aureus. As to the kind of experiment: Downregulation of mecA gene expression in Staphylococcus aureus at 50 umol/L after 8 hrs by real-time RT-PCR analysis relative to control. The test is classed as functional. Put shortly: (§3)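 S. aureus ATCC 25923 at 2×10^7 CFU/mL in LB was exposed to 50 µmol/L compound, or LB alone, for 8 h at 37 °C. Total RNA was analysed by TaqMan real-time RT-PCR or semi-quantitative RT-PCR, normalised to gyrB. Fold change is versus time-matched medium-only cultures, with data pooled from three experiments.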

Test [7] has as its system Staphylococcus aureus. Description: Upregulation of hla gene expression in Staphylococcus aureus at 50 umol/L after 8 hrs by real-time RT-PCR analysis relative to control. The test is classed as functional, organism-based. Put shortly:
as §3
(In general: In qPCR the cycle at which signal appears reflects the starting amount.)

Test [8] deals with Staphylococcus aureus. As to the kind of experiment: Downregulation of mecA gene expression in Staphylococcus aureus at 50 umol/L after 8 hrs by semi-quantitative RT-PCR analysis relative to control. The test is classed as functional. Put shortly: as §3
Test [9] has as its system Staphylococcus aureus. As to the kind of experiment: Upregulation of hla gene expression in Staphylococcus aureus at 50 umol/L after 8 hrs by semi-quantitative RT-PCR analysis relative to control. The test is classed as functional, organism-based. Put shortly:
as §3

Test [10] relates to Staphylococcus aureus. As to the kind of experiment: Downregulation of saeR gene expression in Staphylococcus aureus at 50 umol/L after 8 hrs by semi-quantitative RT-PCR analysis relative to control. The test is classed as functional, organism-based. The gist of the method:
as §3

In test [11] the test system is Staphylococcus aureus. Description: Downregulation of saeR gene expression in Staphylococcus aureus at 50 umol/L after 8 hrs by real-time RT-PCR analysis relative to control. The test is classed as functional, organism-based. Put shortly:
as §3

Test [12] has as its system Bacillus subtilis. As to the kind of experiment: Downregulation of yqhB gene expression in Bacillus subtilis at 50 umol/L after 8 hrs by semi-quantitative RT-PCR analysis relative to control. The test is classed as functional, organism-based. The gist of the method:
(§4)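 B. subtilis ATCC 6051 at 2×10^7 CFU/mL in LB was exposed to 50 µmol/L compound, or LB alone, for 8 h at 37 °C. Total RNA was analysed by TaqMan real-time RT-PCR or semi-quantitative RT-PCR, normalised to 16sRNA. Fold change is versus time-matched medium-only cultures, with data pooled from three experiments.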

The test system of test [13] is Bacillus subtilis. Description: Downregulation of yhdT gene expression in Bacillus subtilis at 50 umol/L after 8 hrs by semi-quantitative RT-PCR analysis relative to control. The test is classed as functional, organism-based. The gist of the method:
as §4

The subject of test [14] is Bacillus subtilis. As to the kind of experiment: Downregulation of yhdT gene expression in Bacillus subtilis at 50 umol/L after 8 hrs by real-time RT-PCR analysis relative to control. The test is classed as functional, organism-based. Put shortly: as §4
For test [15], the system named is Bacillus subtilis. As to the kind of experiment: Downregulation of yhdP gene expression in Bacillus subtilis at 50 umol/L after 8 hrs by semi-quantitative RT-PCR analysis relative to control. The test is classed as functional, organism-based. Put shortly:
as §4

Test [16] has as its system Bacillus subtilis. Description: Downregulation of yqhB gene expression in Bacillus subtilis at 50 umol/L after 8 hrs by real-time RT-PCR analysis relative to control. The test is classed as functional, organism-based. The gist of the method: as §4
For test [17], the system named is Bacillus subtilis. Description: Downregulation of yugS gene expression in Bacillus subtilis at 50 umol/L after 8 hrs by semi-quantitative RT-PCR analysis relative to control. The test is classed as functional, organism-based. The gist of the method: as §4
Test [18] deals with Bacillus subtilis. As to the kind of experiment: Downregulation of yqhC gene expression in Bacillus subtilis at 50 umol/L after 8 hrs by semi-quantitative RT-PCR analysis relative to control. The test is classed as functional, organism-based. Put shortly: as §4
The test system of test [19] is Bacillus subtilis. As to the kind of experiment: Downregulation of yugS gene expression in Bacillus subtilis at 50 umol/L after 8 hrs by real-time RT-PCR analysis relative to control. The test is classed as functional, organism-based. The gist of the method:
as §4

Test [20] has as its system Bacillus subtilis. As to the kind of experiment: Downregulation of yqhC gene expression in Bacillus subtilis at 50 umol/L after 8 hrs by real-time RT-PCR analysis relative to control. The test is classed as functional, organism-based. The gist of the method: as §4
Test [21] deals with Bacillus subtilis. Description: Downregulation of yhdP gene expression in Bacillus subtilis at 50 umol/L after 8 hrs by real-time RT-PCR analysis relative to control. The test is classed as functional, organism-based. The gist of the method: as §4
The subject of test [22] is Escherichia coli. As to the kind of experiment: Downregulation of IroD gene expression in Escherichia coli at 50 umol/L after 8 hrs by semi-quantitative RT-PCR analysis relative to control. The test is classed as functional, organism-based. The gist of the method:
(§5)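 E. coli at 2×10^7 CFU/mL in LB was exposed to 50 µmol/L compound, or LB alone, for 8 h at 37 °C. Total RNA was then analysed by TaqMan real-time RT-PCR or semi-quantitative RT-PCR. Transcripts were normalised to gapA. Fold change is relative to time-matched medium-only cultures.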

The test system of test [23] is Escherichia coli. As to the kind of experiment: Upregulation of cysB gene expression in Escherichia coli at 50 umol/L after 8 hrs by semi-quantitative RT-PCR analysis relative to control. The test is classed as functional, organism-based. Put shortly: as §5
Test [24] concerns Escherichia coli. Description: Upregulation of acrA gene expression in Escherichia coli at 50 umol/L after 8 hrs by real-time RT-PCR analysis relative to control. The test is classed as functional, organism-based. The gist of the method: as §5
The subject of test [25] is Escherichia coli. As to the kind of experiment: Upregulation of acrA gene expression in Escherichia coli at 50 umol/L after 8 hrs by semi-quantitative RT-PCR analysis relative to control. The test is classed as functional, organism-based. Put shortly:
as §5

Test [26] deals with Escherichia coli. As to the kind of experiment: Upregulation of cysB gene expression in Escherichia coli at 50 umol/L after 8 hrs by real-time RT-PCR analysis relative to control. The test is classed as functional, organism-based. Put shortly: as §5
Test [27] deals with Escherichia coli. Description: Antibacterial activity against Escherichia coli assessed as lowest concentration required to reduce growth by 1% after 8 hrs by ELISA plate reader analysis relative to control. The test is classed as functional. Put shortly: as §1
Test [28] concerns Escherichia coli. Description: Downregulation of tsh gene expression in Escherichia coli at 50 umol/L after 8 hrs by semi-quantitative RT-PCR analysis relative to control. The test is classed as functional, organism-based. The gist of the method:
as §5

The subject of test [29] is Escherichia coli. Description: Downregulation of tsh gene expression in Escherichia coli at 50 umol/L after 8 hrs by real-time RT-PCR analysis relative to control. The test is classed as functional, organism-based. Put shortly: as §5
The subject of test [30] is Escherichia coli. As to the kind of experiment: Downregulation of IroD gene expression in Escherichia coli at 50 umol/L after 8 hrs by real-time RT-PCR analysis relative to control. The test is classed as functional, organism-based. Put shortly: as §5
Test [31] relates to Staphylococcus aureus. As to the kind of experiment: Upregulation of sbi gene expression in Staphylococcus aureus at 50 umol/L after 8 hrs by semi-quantitative RT-PCR analysis relative to control. The test is classed as functional, organism-based. Put shortly:
as §3

The subject of test [32] is Staphylococcus aureus. Description: Upregulation of sbi gene expression in Staphylococcus aureus at 50 umol/L after 8 hrs by real-time RT-PCR analysis relative to control. The test is classed as functional, organism-based. The gist of the method: as §3

Structures are written as SMILES. Values after ≈ are worked out from the molar mass of the structure shown. Active and inactive are the calls of the source.

What is called MBC is the lowest tested concentration that kills the bacteria rather than only halting them.

Regarding `CN[C@@H]1[C@H](O[C@H]2[C@H](O[C@H]3[C@H](O)[C@@H](O)[C@H](N=C(N)N)[C@@H](O)[C@@H]3N=C(N)N)O[C@@H](C)[C@]2(O)C=O)O[C@@H](CO)[C@H](O)[C@H]1O` [STREPTOMYCIN], the minimum bactericidal concentration (MBC) in the test on Bacillus subtilis [1] was determined as 2.1 µM (≈ 1.22 µg/mL); with Staphylococcus aureus [3], 1.3 µM (≈ 0.756 µg/mL). In addition, the figures for the inhibition of growth at 100 µM with Staphylococcus aureus [2] and in the test on Bacillus subtilis [4] were 97% and 94.1%, respectively.
For the compound `CC(C)(C)c1cc(/C=N/NC(=O)c2ccncc2)c(O)c(C(C)(C)C)c1`, the inhibition of growth at 100 µM in the test with Escherichia coli [5] is 13.4%; in the test on Staphylococcus aureus [2] it was 95.5%. The “fold change (FC)” value in the test on Staphylococcus aureus [6] and with Staphylococcus aureus [8] was 2 throughout. Moreover, the outcome with Staphylococcus aureus [7], in the test on Staphylococcus aureus [9], in the test with Staphylococcus aureus [10] and in the test with Staphylococcus aureus [11] was Active. The minimal bactericidal concentration (MBC) in the test with Staphylococcus aureus [3] was 3.1 µM (≈ 1.1 µg/mL).
For `O=C(N/N=C/c1cc([N+](=O)[O-])ccc1O)c1ccncc1`, the inhibition of growth at 100 µM in the test with Escherichia coli [5] was 41.8%.
Consider `O=C(COc1ccc(Cl)cc1)N/N=C/c1cc([N+](=O)[O-])ccc1O`, for which the result in the test with Bacillus subtilis [12], in the test with Bacillus subtilis [13], in the test with Bacillus subtilis [14], in the test with Bacillus subtilis [15], in the test on Bacillus subtilis [16] and with Bacillus subtilis [17] was Active. Moreover, the result in the test on Bacillus subtilis [18], in the test on Bacillus subtilis [19], in the test with Bacillus subtilis [20] and with Bacillus subtilis [21] was Active. Moreover, the minimum bactericidal concentration (MBC) in the test with Bacillus subtilis [1] came out at 2.8 µM (≈ 0.979 µg/mL). In addition, the inhibition of growth at 100 µM was determined as 1.39% in the test on Staphylococcus aureus [2] and 96.4% in the test on Bacillus subtilis [4].
Turning to `COc1ccc(CC(=O)N/N=C/c2cc([N+](=O)[O-])ccc2O)cc1`, the inhibition of growth at 100 µM with Escherichia coli [5] amounted to 5.57%.
Still for that read-out and setting: then `O=C(COc1ccc(Cl)cc1)N/N=C/c1ccccc1O`, with 0.23%.
As to `O=C(N/N=C/c1cc(Br)ccc1O)c1ccncc1`, the outcome in the test with Escherichia coli [22], in the test with Escherichia coli [23], in the test on Escherichia coli [24], in the test with Escherichia coli [25], in the test with Escherichia coli [26] and in the test on Escherichia coli [28] was Active. The result in the test on Escherichia coli [29] and in the test with Escherichia coli [30] was Active. In addition, the inhibition of growth at 100 µM with Escherichia coli [5] amounted to 95.8%. The minimal bactericidal concentration (MBC) in the test with Escherichia coli [27] was 3.2 µM (≈ 1.02 µg/mL).
Consider `O=C(COc1ccc(Cl)cc1)N/N=C/c1ccc(OCc2ccccc2)c(OCc2ccccc2)c1`, for which the results for the inhibition of growth at 100 µM in the test on Escherichia coli [5], in the test on Staphylococcus aureus [2] and with Bacillus subtilis [4] were 17.6%, 99.5% and 6.21%, respectively. In addition, the “fold change (FC)” value in the test on Staphylococcus aureus [6] and with Staphylococcus aureus [8] was 2 each time. Also, the outcome with Staphylococcus aureus [7], with Staphylococcus aureus [31], with Staphylococcus aureus [32] and in the test on Staphylococcus aureus [9] was Active. Moreover, the MBC in the test with Staphylococcus aureus [3] turned out to be 1.4 µM (≈ 0.701 µg/mL).
